Key:
[1] = Clearance in dog at 2 mg/kg, iv; type: ADME, organism-based, Canis lupus familiaris; parameters: dose 2 mg/kg, route intravenous; settings: in vivo
Procedure, shortened: (§1)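 Dog pharmacokinetics, iv dosing only, in vehicle PEG400:water 80:20.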

[2] = Mean residence time in mouse at 2 mg/kg, iv and 10 mg/kg, po; type: ADME, organism-based; settings: in vivo
[3] = biological target: Mitogen-activated protein kinase 10 (Homo sapiens) (UniProt P53779); assay: Residual activity at JNK3 at 10 uM relative to control
Chain of Mitogen-activated protein kinase 10 (Homo sapiens) (P53779 whole entry): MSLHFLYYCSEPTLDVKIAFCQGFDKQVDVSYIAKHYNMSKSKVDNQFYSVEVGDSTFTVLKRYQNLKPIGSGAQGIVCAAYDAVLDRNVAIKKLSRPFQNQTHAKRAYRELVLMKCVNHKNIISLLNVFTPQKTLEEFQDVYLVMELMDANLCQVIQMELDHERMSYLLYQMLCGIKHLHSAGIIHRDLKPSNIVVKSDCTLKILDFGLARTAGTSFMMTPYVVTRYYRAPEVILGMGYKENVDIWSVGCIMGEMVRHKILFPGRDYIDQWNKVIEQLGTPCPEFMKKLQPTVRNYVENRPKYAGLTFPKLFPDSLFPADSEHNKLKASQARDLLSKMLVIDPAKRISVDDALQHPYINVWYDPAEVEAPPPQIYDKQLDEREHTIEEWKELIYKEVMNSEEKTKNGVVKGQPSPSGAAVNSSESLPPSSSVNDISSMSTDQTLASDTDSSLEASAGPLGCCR

[4] = biological target: T1, Inhibitor of nuclear factor kappa-B kinase subunit beta (Homo sapiens, UniProt O14920); assay: Inhibition of IKK2
T1 sequence (O14920 whole entry): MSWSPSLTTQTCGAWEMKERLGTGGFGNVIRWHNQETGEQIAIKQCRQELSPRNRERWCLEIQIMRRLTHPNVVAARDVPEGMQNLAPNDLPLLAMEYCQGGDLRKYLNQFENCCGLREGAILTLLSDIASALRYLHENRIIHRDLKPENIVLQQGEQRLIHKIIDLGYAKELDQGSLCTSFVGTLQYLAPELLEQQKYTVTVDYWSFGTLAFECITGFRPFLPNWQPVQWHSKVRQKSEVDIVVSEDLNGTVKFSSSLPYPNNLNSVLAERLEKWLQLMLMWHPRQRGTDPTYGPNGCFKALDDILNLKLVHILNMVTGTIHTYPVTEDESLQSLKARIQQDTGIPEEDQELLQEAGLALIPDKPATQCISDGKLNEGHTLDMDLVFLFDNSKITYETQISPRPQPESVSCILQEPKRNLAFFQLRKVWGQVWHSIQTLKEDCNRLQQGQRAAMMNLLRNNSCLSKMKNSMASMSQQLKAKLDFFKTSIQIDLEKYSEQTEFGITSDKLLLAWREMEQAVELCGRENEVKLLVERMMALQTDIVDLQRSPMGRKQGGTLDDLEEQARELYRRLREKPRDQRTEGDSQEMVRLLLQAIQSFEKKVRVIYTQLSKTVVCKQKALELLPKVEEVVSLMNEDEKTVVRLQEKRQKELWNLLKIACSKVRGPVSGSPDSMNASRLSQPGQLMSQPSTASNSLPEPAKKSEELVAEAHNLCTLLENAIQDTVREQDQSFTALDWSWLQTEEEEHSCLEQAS
Procedure, shortened: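 IKK-2 added at room temperature to 50 µg/mL GST-IκBα with ATP in 25 mM Tris·HCl, pH 7.5, containing MgCl₂, phosphate salts, NaCl, KCl, 1 mM DTT, 5% glycerol and BSA. Stopped after 60 min with 33 mM EDTA. Phospho-IκBα read by fluorescence-polarization competition between an anti-phospho-IκBα antibody and a fluorescein-labelled phosphopeptide.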

[5] = Volume of distribution at steady state in rat at 2 mg/kg, iv and 10 mg/kg, po; type: ADME, organism-based; settings: in vivo, read-out: Vdss
[6] = Clearance in mouse at 2 mg/kg, iv and 10 mg/kg, po; type: ADME, organism-based; settings: in vivo
[7] = Cmax in rat at 2 mg/kg, iv and 10 mg/kg, po; type: ADME, organism-based; settings: in vivo
[8] = Volume of distribution at steady state in mouse at 2 mg/kg, iv and 10 mg/kg, po; type: ADME, organism-based; settings: in vivo, read-out: Vdss
[9] = Oral bioavailability in mouse at 10 mg/kg; type: ADME, organism-based; settings: in vivo
Mus musculus [10] = assay: Antiarthritic activity in mouse assessed as decrease in collagen-induced arthritis at 60 mg/kg, po BID administered at time of second collagen challenge on day 25 measured on day 42; type: functional
Procedure, shortened: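 Collagen-induced arthritis in mice, n = 14–15 per group. Collagen priming injection on day 1, second collagen injection on day 25. Dosing 60 mg/kg by oral gavage twice daily, or vehicle, starting at the second injection. Read-out is the average gross clinical score per treatment group.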

Rattus norvegicus = assay: Total AUC in rat at 2 mg/kg, iv and 10 mg/kg, po; type: ADME, organism-based; settings: in vivo
[11] = Mean residence time in rat at 2 mg/kg, iv and 10 mg/kg, po; type: ADME, organism-based; settings: in vivo
PBMC = assay: Antiinflammatory activity in human PBMC assessed as inhibition of LPS-induced TNFalpha release treated for 5 mins before LPS challenge measured after 6 hrs by ELISA; type: functional, cell-based
Procedure, shortened: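 PBMCs purified from heparinized healthy-volunteer blood by Ficoll-Hypaque gradient and suspended at 5 × 10⁶/mL in RPMI with 10% FBS. Cells preincubated with compound (0.2% DMSO) for 5 min at room temperature. LPS added from a 200 ng/mL stock, then 6 h at 37 °C. Medium TNF-α measured by ELISA. IC50 by linear regression.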

Mus musculus [12] = assay: Total AUC in mouse at 2 mg/kg, iv and 10 mg/kg, po; type: ADME, organism-based; settings: in vivo
[13] = biological target: Death-associated protein kinase 2 (Homo sapiens) (UniProt Q9UIK4); assay: Residual activity at DAPK2 at 10 uM relative to control
Chain of Death-associated protein kinase 2 (Homo sapiens) (Q9UIK4 whole entry, looked up): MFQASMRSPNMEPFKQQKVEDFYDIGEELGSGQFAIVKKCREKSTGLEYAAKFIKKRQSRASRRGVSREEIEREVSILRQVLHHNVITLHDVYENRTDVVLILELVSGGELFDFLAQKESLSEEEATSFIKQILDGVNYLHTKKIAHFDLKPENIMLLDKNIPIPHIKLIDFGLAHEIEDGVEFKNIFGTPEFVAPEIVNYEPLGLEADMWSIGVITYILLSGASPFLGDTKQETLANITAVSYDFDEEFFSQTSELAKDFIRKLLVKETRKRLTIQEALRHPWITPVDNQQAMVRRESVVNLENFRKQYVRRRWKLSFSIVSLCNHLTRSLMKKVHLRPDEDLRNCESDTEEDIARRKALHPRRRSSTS

Canis familiaris = assay: Total AUC in dog at 2 mg/kg, iv; type: ADME, organism-based, Canis lupus familiaris; parameters: time AUCmax, dose 2 mg/kg, route intravenous; settings: in vivo
Procedure, shortened: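 Dogs received the compound intravenously only, in PEG400:water 80:20. Total plasma exposure (AUC_tot) is reported in nM h.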

[14] = Clearance in rat at 2 mg/kg, iv and 10 mg/kg, po; type: ADME, organism-based; settings: in vivo
[15] = Cmax in mouse at 2 mg/kg, iv and 10 mg/kg, po; type: ADME, organism-based; settings: in vivo
[16] = Tmax in mouse at 2 mg/kg, iv and 10 mg/kg, po; type: ADME, organism-based; settings: in vivo
Blood = assay: Antiinflammatory activity in mouse whole blood assessed as inhibition of LPS-induced TNFalpha release treated for 5 mins before LPS challenge measured after 6 hrs by ELISA; type: functional, tissue-based
[17] = Half life in rat at 2 mg/kg, iv and 10 mg/kg, po; type: ADME, organism-based; settings: in vivo
Mus musculus [18] = assay: Antiinflammatory activity in BALB/c mouse assessed as inhibition of LPS-induced TNFalpha release at 100 mg/kg, po administered for 5 hrs before LPS challenge measured after 6.5 hrs post dose by ELISA; type: functional
Procedure, shortened: (§2)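 BALB/c female mice, 6–8 weeks old, n = 7–8 per treatment. Compounds given by oral gavage at 30 and 100 mg/kg in PEG400/HCl/Tween80/water; controls received vehicle alone. Five hours later, E. coli O111:B4 LPS 50 µg/kg ip. Serum collected 90 min after LPS, TNF-α measured by ELISA. Drug exposure sampled 6.5 h post-dose. Mean ± standard error.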

[19] = Oral bioavailability in rat at 10 mg/kg; type: ADME, organism-based; settings: in vivo
Mus musculus [20] = assay: Antiinflammatory activity in po dosed BALB/c mouse assessed as inhibition of LPS-induced TNFalpha release administered for 5 hrs before LPS challenge measured after 6.5 hrs post dose by ELISA; type: functional, organism-based; procedure, shortened: as §2
[21] = biological target: Serine/threonine-protein kinase 16 (Homo sapiens) (UniProt O75716); assay: Residual activity at STK16 at 10 uM relative to control
Chain of Serine/threonine-protein kinase 16 (Homo sapiens) (O75716 whole entry): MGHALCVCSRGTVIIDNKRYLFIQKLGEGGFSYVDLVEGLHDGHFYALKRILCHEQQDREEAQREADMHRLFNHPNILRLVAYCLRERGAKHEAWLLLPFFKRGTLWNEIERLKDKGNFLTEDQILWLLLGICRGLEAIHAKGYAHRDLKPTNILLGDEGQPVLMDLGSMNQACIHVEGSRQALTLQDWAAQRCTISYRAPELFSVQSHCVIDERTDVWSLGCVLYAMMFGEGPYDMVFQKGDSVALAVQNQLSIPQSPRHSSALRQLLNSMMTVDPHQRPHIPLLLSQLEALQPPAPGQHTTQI

[22] = Half life in dog at 2 mg/kg, iv; type: ADME, organism-based, Canis lupus familiaris; parameters: dose 2 mg/kg, route intravenous; settings: in vivo; procedure, shortened: as §1
[23] = Volume of distribution at steady state in dog at 2 mg/kg, iv; type: ADME, organism-based, Canis lupus familiaris; parameters: dose 2 mg/kg, route intravenous; settings: in vivo, read-out: Vdss; procedure, shortened: as §1

For CCNc1nc2sc(-c3cccc([C@H](C)NC(C)=O)c3)nc2c2c1ncn2C, the clearance [1] was 43 mL/min/kg, the MRT [2] was 174 min and the residual activity [3] was under 10%. For the same molecule, the IC50 [4] was 19 nM, the Vd [5] was 2.3 L/kg and the clearance [6] was 62 mL/min/kg. For the same molecule, the Cmax [7] was 1650 nM, the Vd [8] was 1.5 L/kg and the bioavailability [9] was 57%. The inhibition in vivo at 60 mg/kg (Mus musculus [10]) was 80%, the AUC (Rattus norvegicus) was 4.63 µM and the MRT [11] was 126 min. For the same molecule, the IC50 (PBMC) was 220 nM, the AUC (Mus musculus [12]) was 3000 nM and the residual activity [13] was under 10%. It also gave an AUC (Canis familiaris) of 1980 nM, a clearance [14] of 63 mL/min/kg and a Cmax [15] of 1330 nM. It also gave a Tmax [16] of 30 min, an IC50 (Blood) of 1000 nM and a half-life [17] of 36 min. The inhibition in vivo at 100 mg/kg (Mus musculus [18]) was 75%, the bioavailability [19] was 88% and the inhibition (Mus musculus [20]) was “Dose-dependent effect”. For the same molecule, the residual activity [21] was under 10%, the half-life [22] was 42 min and the Vd [23] was 3.1 L/kg.
